High-throughput results from PubChem BioAssay.
E-sel inducer: induces E-selectin expression in human endothelial cells; P16581; HUVEC E-selectin immunofluorescence imaging; normalized: neutral wells 0, TNF-alpha wells 100; activation, % at 7.58 µM; 0.37% of 260,000 active; AID 686992;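 active = mean E-selectin-positive cell signal at least 10% of the positive control, reached in at least 60% of replicates, without over 20% cell loss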
Target sequence (P16581 whole entry, looked up): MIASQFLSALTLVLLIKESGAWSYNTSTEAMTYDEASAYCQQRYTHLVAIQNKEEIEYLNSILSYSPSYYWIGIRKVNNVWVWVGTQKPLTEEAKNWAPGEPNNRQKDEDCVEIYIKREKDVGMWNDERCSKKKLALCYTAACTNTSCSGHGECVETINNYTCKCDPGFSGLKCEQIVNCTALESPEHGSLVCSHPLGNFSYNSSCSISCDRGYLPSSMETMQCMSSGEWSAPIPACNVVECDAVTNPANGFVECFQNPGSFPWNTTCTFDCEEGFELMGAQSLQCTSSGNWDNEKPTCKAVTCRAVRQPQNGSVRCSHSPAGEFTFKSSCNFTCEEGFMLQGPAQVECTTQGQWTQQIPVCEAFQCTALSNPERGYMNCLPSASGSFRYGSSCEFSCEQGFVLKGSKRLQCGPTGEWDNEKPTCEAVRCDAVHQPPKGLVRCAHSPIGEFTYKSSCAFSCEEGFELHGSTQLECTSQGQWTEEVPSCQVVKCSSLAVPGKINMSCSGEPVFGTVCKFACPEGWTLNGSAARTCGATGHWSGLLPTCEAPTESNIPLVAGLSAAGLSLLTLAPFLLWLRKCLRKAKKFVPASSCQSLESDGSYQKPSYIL
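material = human umbilical vein endothelial cells (HUVEC), E-selectin induction | quantity = 3,000 cells/well | medium = EGM-2 growth medium on 0.1% gelatin-coated wells | technique = immunofluorescence imaging | read-out basis = % PE-positive cells | control set = TNF-alpha positive control, DMSO neutral control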
Numbers stand for hits; – = inactive; ! = a repeat was not active. Only a selection was taken, and hits are over-represented in it overall.

SMILES	E-sel inducer
COc1ccc(S(=O)(=O)N(C)C[C@@H]2Oc3c(NC(=O)Nc4c(C)noc4C)cccc3C(=O)N([C@@H](C)CO)C[C@H]2C)cc1	–
C/C(=N\NC(=O)C1CC1)c1ccc(C(C)(C)C)cc1	–
Cn1c(=O)c2c(nc(SCC(=O)N3CCOCC3)n2C)n(C)c1=O	–
COc1ccc(CN(C)C[C@@H]2OCCCC[C@H](C)Oc3ccc(NC(=O)CCCN(C)C)cc3C(=O)N([C@@H](C)CO)C[C@H]2C)cc1	–
O=[N+]([O-])c1cc(S(=O)(=O)O)cc([N+](=O)[O-])c1NN(c1ccccc1)c1ccccc1	56
COc1ccc(CN(C)C[C@H]2Oc3ccc(NC(=O)CCCN(C)C)cc3C(=O)N([C@H](C)CO)C[C@H]2C)cc1	34.9
O=C(C[C@H]1C[C@H]2c3cc(NS(=O)(=O)c4ccc(F)cc4)ccc3O[C@H]2[C@@H](CO)O1)NCc1ccncc1	–
COc1ccc2c3c(n(C)c2c1)[C@@H](CO)N(CC1CC1)CC31CN(C(C)=O)C1	–
CC(=O)N(C)C[C@H]1Oc2cc(C3=CCCCC3)ccc2S(=O)(=O)N([C@H](C)CO)C[C@@H]1C	–
CC(C)NC(=O)N1[C@@H]2CN(C(=O)Nc3ccccc3)c3ccccc3[C@@H]2[C@@H]1CO	–
COc1ccc(S(=O)(=O)N(C)C[C@@H]2Oc3ccc(NC(=O)c4ccncc4)cc3C(=O)N([C@@H](C)CO)C[C@@H]2C)cc1	37
C[C@@H]1CN([C@@H](C)CO)C(=O)c2cc(NS(=O)(=O)c3cccs3)ccc2O[C@H]1CN(C)C(=O)Nc1ccc2c(c1)OCO2	284
Cc1ccc(S(=O)(=O)NCc2csc(-c3cccs3)n2)cc1	–
C[C@H](CO)N1C[C@H](C)[C@H](CN(C)S(=O)(=O)c2ccc(F)cc2)Oc2c(NS(=O)(=O)c3cn(C)cn3)cccc2C1=O	–
COc1ccc(S(=O)(=O)N(C)C[C@@H]2Oc3ccc(NS(=O)(=O)c4c(C)noc4C)cc3C(=O)N([C@H](C)CO)C[C@H]2C)cc1	–
COc1ccc(NC(=O)N(C)C[C@@H]2OCc3ccccc3-c3ccccc3C(=O)N([C@@H](C)CO)C[C@H]2C)c(OC)c1	–
Cc1ccc(S(=O)(=O)N(C)C[C@@H]2Oc3c(NC(=O)Nc4ccccc4)cccc3C(=O)N([C@@H](C)CO)C[C@@H]2C)cc1	–
CN1[C@H](C(=O)NCCN2CCCCC2)[C@@H](CO)[C@@H]2Cn3c(ccc(-c4ccc(F)cc4)c3=O)[C@@H]21	–
CC(C)CC#Cc1cnc2c(c1)C(=O)N([C@H](C)CO)C[C@@H](C)[C@H](CN(C)C(=O)c1ccc3c(c1)OCO3)O2	74
O=C(CC1CC1)N1CC(=O)N2[C@H](CO)[C@@H](c3ccc(-c4ccccc4)cc3)[C@@H]2C1	–
CCNC(=O)C[C@@H]1CC[C@H]2[C@@H](COc3ccc(NC(=O)Nc4cccc(OC)c4)cc3C(=O)N2C)O1	–
CC1(C)C(=O)N(c2ccccc2Cl)C(=O)c2ccccc21	–
COc1ccc(NC(=O)Nc2cccc3c2O[C@@H](CN(C)S(C)(=O)=O)[C@@H](C)CN([C@H](C)CO)C3=O)cc1	–
CC(C(=O)N1CCc2ccccc21)N(C)CC(=O)Nc1cccc(F)c1 (configuration not stated)	–
Cc1noc(C)c1NC(=O)Nc1ccc2c(c1)C(=O)N([C@H](C)CO)C[C@H](C)[C@H](CN(C)S(=O)(=O)c1ccc(F)cc1)O2	–
SMILES	E-sel inducer
COc1ccc(CN(C)C[C@H]2Oc3c(NS(=O)(=O)c4ccc(OC)cc4)cccc3C(=O)N([C@H](C)CO)C[C@H]2C)cc1	–
CCS(=O)(=O)N1CC2(C1)[C@H](c1ccccc1)[C@@H](CO)N2C(=O)C1CC1	–
COc1ccc(NC(=O)N(C)C[C@H]2OCCCC[C@H](C)Oc3ccc(NS(=O)(=O)c4ccccc4)cc3C(=O)N([C@H](C)CO)C[C@@H]2C)cc1	–
C[C@H]1CN([C@@H](C)CO)C(=O)c2cc(C#CC3CCCCC3)cnc2O[C@H]1CN(C)C(=O)Nc1ccccc1	–
CC(C)CC#Cc1ccc2c(c1)O[C@@H](CN(C)C(=O)c1ccccc1)[C@@H](C)CN([C@H](C)CO)S2(=O)=O	–
CCCC(=O)Nc1ccc2c(c1)C(=O)N(C)C[C@@H](OC)[C@@H](C)CN(Cc1ccncc1)[C@H](C)CO2	–
COc1ccc(S(=O)(=O)N(C)C[C@H]2Oc3c(NC(=O)Nc4c(C)noc4C)cccc3C(=O)N([C@@H](C)CO)C[C@H]2C)cc1	175!
C[C@@H]1CN([C@H](C)CO)C(=O)Cc2cc(NC(=O)Nc3ccc(F)cc3)ccc2O[C@H]1CN(C)S(=O)(=O)c1cn(C)cn1	–
COc1ccc(S(=O)(=O)Nc2ccc3c(c2)C(=O)N([C@@H](C)CO)C[C@@H](C)[C@H](CN(C)Cc2ccc(C(=O)Nc4ccccc4N)cc2)O3)cc1	–
O=C(C[C@@H]1C[C@H]2c3cc(NC(=O)c4cccnc4)ccc3O[C@H]2[C@@H](CO)O1)NC1CCCCC1	–
O=C(C[C@H]1C[C@H]2c3cc(NC(=O)Nc4ccccc4)ccc3O[C@H]2[C@@H](CO)O1)NC1CCCC1	–
Cc1nc(CNS(=O)(=O)c2ccc3ccccc3c2)cs1	–
C[C@H]1CN([C@@H](C)CO)C(=O)c2cc(NS(=O)(=O)c3cccs3)ccc2O[C@H]1CN(C)C(=O)Nc1ccccc1	–
CC(C)CC#Cc1ccc2c(c1)O[C@@H](CN(C)C(=O)c1ccccc1)[C@H](C)CN([C@@H](C)CO)S2(=O)=O	–
CCC(=O)Nc1ccc2c(c1)OC[C@@H](C)N(C(C)=O)C[C@@H](C)[C@H](OC)CN(C)C2=O	–
O=C(CC1CC1)N[C@@H]1CC[C@H](CCNS(=O)(=O)c2ccc(Cl)cc2)O[C@@H]1CO	–
CCSc1nnc(CNc2ccc(F)cc2)n1CC1CCCO1 (configuration not stated)	–
CN(C)C(=O)c1cccc(-c2ccc([C@H]3[C@H]4CN(S(C)(=O)=O)CCCCN4[C@H]3CO)cc2)c1	–
C[C@@H]1CN([C@@H](C)CO)C(=O)c2cccc(NS(=O)(=O)c3cn(C)cn3)c2O[C@H]1CN(C)C(=O)Nc1ccc2c(c1)OCO2	283
CC1CCC(NC(=O)CCN2C(=O)C3C4C=CC(C4)C3C2=O)CC1 (configuration not stated)	177
C[C@H](CO)N1C[C@H](C)[C@H](CN(C)S(=O)(=O)c2cn(C)cn2)Oc2c(NC(=O)CCCCCC(=O)Nc3ccccc3N)cccc2C1=O	–
Cc1ccc(N2C(=O)c3ccccc3C2=O)cc1	–
CO[C@H]1CN(C)C(=O)c2cc(NC(=O)C3CC3)ccc2OC[C@@H](C)N(Cc2ccc(F)cc2)C[C@@H]1C	–
C[C@@H]1CN([C@@H](C)CO)S(=O)(=O)c2ccc(-c3ccccc3F)cc2O[C@H]1CN(C)C(=O)C1CC1	–
O=C(NC[C@H]1N[C@H](CO)[C@@H]1c1ccc(-c2cncnc2)cc1)c1ccccc1F	–
SMILES	E-sel inducer
CN(CC(=O)Nc1ccc(Cl)c(Cl)c1)C1CCCCC1	75
COc1ccc(S(=O)(=O)N(C)C[C@@H]2Oc3c(NS(=O)(=O)c4ccc(F)cc4)cccc3C(=O)N([C@H](C)CO)C[C@@H]2C)cc1	62
COc1ccc(S(=O)(=O)Nc2ccc3c(c2)C(=O)N([C@H](C)CO)C[C@H](C)[C@@H](CN(C)Cc2ccc(Cl)c(Cl)c2)O3)cc1	–
Cn1c(CNS(=O)(=O)c2ccc(Cl)cc2)cc(=O)n(C)c1=O	97.1
C[C@H](CO)N1C[C@H](C)[C@H](CN(C)Cc2ccccc2)Oc2ccc(NC(=O)CCCCCC(=O)Nc3ccccc3N)cc2CC1=O	–
COc1ccc(S(=O)(=O)N(C)C[C@H]2Oc3ccc(NC(=O)Nc4c(C)noc4C)cc3C(=O)N([C@H](C)CO)C[C@@H]2C)cc1	55!
N#C/C(=N\Nc1ccc(Cl)cc1)C(=O)c1ccsc1	–
C/C=C/c1ccc2c(c1)O[C@H](CN(C)C(=O)C1CC1)[C@@H](C)CN([C@@H](C)CO)S2(=O)=O	–
COc1ccc2c3c(n(C)c2c1)[C@H](CO)N(C(=O)NC(C)C)CC31CN(C(C)=O)C1	–
O=C(NC(=S)Nc1ccccc1C(=O)O)c1cncc(Br)c1	–
O=S(=O)(NCc1csc(-c2cccs2)n1)c1ccc(Cl)cc1	52
